In ChEMBL document CHEMBL1135642, “Synthesis and biological evaluation of 7,8,9,10-tetrahydroimidazo[1,2-c]pyrido[3,4-e]pyrimdin-5(6H)-ones as functionally selective ligands of the benzodiazepine receptor site on the GABA(A) receptor” (J Med Chem, 2002):
Calls of active or inactive are those of the source. The rule behind the calls is not given here.

What was measured:
[1] = target: T1, Gamma-aminobutyric acid receptor subunit alpha-3 (Homo sapiens) (UniProt P34903); test: Maximum percent potentiation against gamma-aminobutyric acid (GABA) A receptor, alpha 3; settings: Xenopus laevis
T1 sequence (whole entry): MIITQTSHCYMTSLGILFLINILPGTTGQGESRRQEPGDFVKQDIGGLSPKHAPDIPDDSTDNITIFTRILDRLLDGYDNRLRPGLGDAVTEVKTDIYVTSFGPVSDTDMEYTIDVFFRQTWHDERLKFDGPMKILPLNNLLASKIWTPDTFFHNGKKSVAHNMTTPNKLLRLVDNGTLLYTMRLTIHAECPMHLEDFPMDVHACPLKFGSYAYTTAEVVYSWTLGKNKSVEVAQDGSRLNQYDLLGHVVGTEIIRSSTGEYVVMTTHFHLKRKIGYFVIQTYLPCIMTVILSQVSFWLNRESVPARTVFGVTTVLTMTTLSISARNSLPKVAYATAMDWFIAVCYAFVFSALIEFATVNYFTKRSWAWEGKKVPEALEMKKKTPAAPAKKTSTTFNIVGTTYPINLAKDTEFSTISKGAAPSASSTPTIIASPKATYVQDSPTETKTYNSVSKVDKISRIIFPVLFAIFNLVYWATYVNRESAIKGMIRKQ
How it was run: (§1)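 Xenopus laevis oocytes were injected with human cRNA for the α, β and γ subunits needed to express each receptor subtype (α1, α2, α3 or α5). Electrophysiological recording was used to read potentiation, and the effective concentration and maximal percent potentiation were derived from it.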

[2] = target: GABA-A receptor; anion channel; test: Binding affinity was determined by displacement of [3H]flumazenil from rat cortex homogenates; type: functional
How it was run: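 Displacement of [3H]flumazenil from rat cortex homogenates. Values are averages (±SD); some analogues were run once as a single set of triplicates. NA means an IC50 was not achieved at the highest dose tested.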

[3] = target: T2, Gamma-aminobutyric acid receptor subunit alpha-5 (Homo sapiens) (UniProt P31644); test: Maximum percent potentiation against gamma-aminobutyric acid (GABA) A receptor, alpha 5; settings: Xenopus laevis; how it was run: as §1
T2 sequence (whole entry): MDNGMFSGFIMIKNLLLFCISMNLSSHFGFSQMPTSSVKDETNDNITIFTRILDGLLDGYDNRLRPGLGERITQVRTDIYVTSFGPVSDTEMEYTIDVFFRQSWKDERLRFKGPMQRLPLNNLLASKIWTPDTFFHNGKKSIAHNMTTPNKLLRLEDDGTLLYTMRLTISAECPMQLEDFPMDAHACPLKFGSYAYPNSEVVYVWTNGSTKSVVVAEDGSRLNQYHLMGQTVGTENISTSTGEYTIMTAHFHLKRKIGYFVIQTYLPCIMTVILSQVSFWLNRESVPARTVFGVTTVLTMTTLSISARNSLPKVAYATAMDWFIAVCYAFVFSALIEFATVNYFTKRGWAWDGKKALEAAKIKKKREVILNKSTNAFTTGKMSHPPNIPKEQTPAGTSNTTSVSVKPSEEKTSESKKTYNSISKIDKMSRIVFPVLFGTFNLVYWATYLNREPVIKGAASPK

[4] = target: T3, Gamma-aminobutyric acid receptor subunit alpha-5 (Homo sapiens, UniProt P31644); test: Effective concentration against Gamma-aminobutyric acid A receptor, alpha 5; design: species or system Xenopus laevis; how it was run: as §1
T3 sequence (P31644 whole entry): T2 sequence (whole entry)

[5] = target: T4, Gamma-aminobutyric acid receptor subunit alpha-2 (Homo sapiens, UniProt P47869); test: Effective concentration against gamma-aminobutyric acid (GABA) A receptor, alpha 2; design: species or system Xenopus laevis; how it was run: as §1
T4 sequence (P47869 whole entry): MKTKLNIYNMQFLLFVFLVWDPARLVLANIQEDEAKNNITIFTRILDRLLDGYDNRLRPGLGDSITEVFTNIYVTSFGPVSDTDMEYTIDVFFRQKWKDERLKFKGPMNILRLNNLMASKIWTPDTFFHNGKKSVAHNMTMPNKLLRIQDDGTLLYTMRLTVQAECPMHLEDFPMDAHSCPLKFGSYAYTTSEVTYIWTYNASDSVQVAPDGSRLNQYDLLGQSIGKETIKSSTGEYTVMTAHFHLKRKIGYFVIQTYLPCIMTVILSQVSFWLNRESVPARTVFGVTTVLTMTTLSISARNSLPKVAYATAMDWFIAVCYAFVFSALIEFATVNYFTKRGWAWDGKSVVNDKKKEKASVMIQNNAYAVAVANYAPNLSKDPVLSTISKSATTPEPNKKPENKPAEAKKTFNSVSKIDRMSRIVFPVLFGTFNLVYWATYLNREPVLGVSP

[6] = target: T5, Gamma-aminobutyric acid receptor subunit alpha-1 (Homo sapiens, UniProt P14867); test: Effective concentration against gamma-aminobutyric acid (GABA) A receptor, alpha 1; design: species or system Xenopus laevis; how it was run: as §1
T5 sequence (P14867 whole entry): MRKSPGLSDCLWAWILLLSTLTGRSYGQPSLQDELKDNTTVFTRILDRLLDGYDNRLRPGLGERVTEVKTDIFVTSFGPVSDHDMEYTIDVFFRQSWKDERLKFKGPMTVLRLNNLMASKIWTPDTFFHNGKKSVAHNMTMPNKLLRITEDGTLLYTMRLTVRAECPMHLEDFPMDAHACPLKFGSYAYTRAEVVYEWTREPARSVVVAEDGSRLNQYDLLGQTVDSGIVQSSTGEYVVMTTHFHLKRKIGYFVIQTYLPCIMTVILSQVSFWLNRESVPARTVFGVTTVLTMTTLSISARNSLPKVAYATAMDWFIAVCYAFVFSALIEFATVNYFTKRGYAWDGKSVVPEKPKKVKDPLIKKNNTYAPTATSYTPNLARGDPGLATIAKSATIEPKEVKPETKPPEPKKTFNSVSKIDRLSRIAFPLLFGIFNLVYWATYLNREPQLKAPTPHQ

[7] = target: T6, Gamma-aminobutyric acid receptor subunit alpha-1 (Homo sapiens) (UniProt P14867); test: Maximum percent potentiation against gamma-aminobutyric acid (GABA) A receptor, alpha 1; settings: Xenopus laevis; how it was run: as §1
T6 sequence (whole entry): T5 sequence (P14867 whole entry)

[8] = target: T7, Gamma-aminobutyric acid receptor subunit alpha-3 (Homo sapiens, UniProt P34903); test: Effective concentration against gamma-aminobutyric acid (GABA) A receptor, alpha 3; design: species or system Xenopus laevis; how it was run: as §1
T7 sequence (P34903 whole entry): T1 sequence (whole entry)

[9] = target: T8, Gamma-aminobutyric acid receptor subunit alpha-2 (Homo sapiens) (UniProt P47869); test: Maximum percent potentiation against gamma-aminobutyric acid (GABA) A receptor, alpha 2; settings: Xenopus laevis; how it was run: as §1
T8 sequence (whole entry): T4 sequence (P47869 whole entry)

Rattus norvegicus = species: Rattus norvegicus; test: Rat behavioral spontaneous Locomotor Activity; type: functional
How it was run: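 Male Sprague-Dawley rats received the test drug iv in 50% aqueous PEG-400, which also served as the control vehicle. They were then placed in an automated activity monitor, and movement time, total distance and vertical activity were recorded over 15 min. Each drug was compared against vehicle, and NS marks a difference that was not significant.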

[10] = target: GABA-A receptor; anion channel (Rattus norvegicus) (UniProt O09028+P15431+P18506+P18508+P19969+P20236+P23574+P23576+P28471+P28473+P30191+P62813+P63079+P63138+Q91ZM7+Q9ES14); test: Binding affinity by displacement of [3H]flumazenil from rat cortex homogenates; Not active; type: functional
How it was run: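 Displacement of [3H]flumazenil from rat cortex homogenates. […] Values are averages (±SD); some analogues were run once as a single set of triplicates. NA means an IC50 was not achieved at the highest dose tested.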

Structure (SMILES): Oc1nc2c(c3nc(-c4ccccc4F)cn13)CN(Cc1cccs1)CC2
- Activity [1]: 96%
- Ki [2]: 0.5 nM
- Activity [3]: 49%
- EC50 [4]: 375 nM
- EC50 [5]: 67 nM
- EC50 [6]: 107 nM
- Activity [7]: 50%
- EC50 [8]: 367 nM
- Activity [9]: 54%

Structure (SMILES): Cc1ccc(-c2nc3ccc(C)cn3c2CC(=O)N(C)C)cc1 [ZOLPIDEM]
- Activity [1]: 700%
- Activity [3]: < 20%
- EC50 [4]: > 3000 nM
- Activity [7]: 322%
- Activity [9]: 291%
- OMNI med (Rattus norvegicus): 0.25 mg/kg

Structure (SMILES): CCC(=O)N1CCc2nc(O)n3cc(-c4ccccc4F)nc3c2C1
- Activity [1]: 9%
- Ki [2]: 216 nM
- Activity [3]: 0%
- EC50 [5]: 110 nM
- EC50 [6]: 95 nM
- Activity [7]: 12%
- EC50 [8]: 116 nM
- Activity [9]: 22%

Structure (SMILES): Oc1nc2c(c3nc(-c4ccccc4F)cn13)CNCC2
- NA [10]: inactive

Structure (SMILES): Oc1nc2c(c3nc(-c4ccccc4F)cn13)CN(c1ncccn1)CC2
- Activity [1]: 35%
- Ki [2]: 133 nM
- Activity [3]: 0%
- EC50 [5]: 84 nM
- Activity [7]: 0%
- EC50 [8]: 117 nM
- Activity [9]: 44%

Structure (SMILES): Oc1nc2c(c3nc(-c4ccccc4F)cn13)CN(CC1CC1)CC2
- Activity [1]: 28%
- Ki [2]: 30 nM
- Activity [3]: 7%
- EC50 [4]: 94 nM
- EC50 [5]: 1160 nM
- EC50 [6]: 135 nM
- Activity [7]: 31%
- EC50 [8]: 424 nM
- Activity [9]: 36%

Structure (SMILES): Oc1nc2c(c3nc(-c4ccccc4F)cn13)CN(Cc1cccnc1)CC2
- Activity [1]: 81%
- Activity [3]: 0%
- Activity [7]: 29%
- Activity [9]: 78%
- minimum effective dose on locomotor activity (Rattus norvegicus): 0.5 mg/kg

Structure (SMILES): O=c1[nH]c2c(c3nc(-c4ccccc4F)cn13)CN(CC1CCCCC1)CC2
- Ki [2]: 0.9 nM
- EC50 [4]: 231 nM
- EC50 [5]: 202 nM
- EC50 [6]: 127 nM
- EC50 [8]: 213 nM

Structure (SMILES): O=C(c1ccccc1)N1CCc2nc(O)n3cc(-c4cccc(Cl)c4)nc3c2C1
- NA [10]: inactive

Structure (SMILES): CCCCN1CCc2nc(O)n3cc(-c4ccccc4F)nc3c2C1
- Activity [1]: 72%
- Ki [2]: 7.3 nM
- Activity [3]: 4%
- EC50 [4]: 291 nM
- EC50 [5]: 247 nM
- EC50 [6]: 258 nM
- Activity [7]: 70%
- EC50 [8]: 394 nM
- Activity [9]: 86%

Structure (SMILES): Cc1nnc2n1-c1ccc(Cl)cc1C(c1ccccc1)=NC2 [ALPRAZOLAM]
- Activity [1]: 774%
- Ki [2]: 3.3 nM
- Activity [3]: 206%
- EC50 [4]: 10 nM
- EC50 [5]: 12 nM
- EC50 [6]: 37 nM
- Activity [7]: 327%
- EC50 [8]: 69 nM
- Activity [9]: 333%
- OMNI med (Rattus norvegicus): 0.125 mg/kg

Structure (SMILES): Oc1nc2c(c3nc(-c4cccc(F)c4)cn13)CN(Cc1ccccc1)CC2
- Activity [7]: 92%
- Activity [9]: 81%
- minimum effective dose on locomotor activity (Rattus norvegicus): 2 mg/kg

Structure (SMILES): COc1ccc(-c2cn3c(O)nc4c(c3n2)CN(Cc2ccccc2)CC4)cc1
- Activity [7]: 122%
- Activity [9]: 142%
- minimum effective dose on locomotor activity (Rattus norvegicus): 0.06 mg/kg

Structure (SMILES): O=c1[nH]c2c(c3nc(-c4ccccc4F)cn13)CN(Cc1cnc[nH]1)CC2
- Ki [2]: 10.1 nM
- EC50 [4]: 439 nM
- EC50 [5]: 459 nM
- EC50 [6]: 118 nM
- EC50 [8]: 425 nM

Structure (SMILES): CCCCCC(=O)N1CCc2nc(O)n3cc(-c4ccccc4F)nc3c2C1
- NA [10]: inactive

Structure (SMILES): O=C(OCc1ccccc1)N1CCc2[nH]c(=O)n3cc(-c4ccccc4F)nc3c2C1
- Ki [2]: 39 nM
- EC50 [4]: 1000 nM
- EC50 [5]: < 100 nM
- EC50 [6]: < 100 nM

Structure (SMILES): O=c1[nH]c2c(c3nc(-c4ccccc4F)cn13)CN(Cc1ccccc1)CC2
- Ki [2]: 1.3 nM
- EC50 [4]: 74 nM
- EC50 [5]: 20 nM
- EC50 [6]: 18 nM
- EC50 [8]: 20 nM

Structure (SMILES): Cc1ccc(-c2cn3c(O)nc4c(c3n2)CN(Cc2ccccc2)CC4)cc1
- Activity [1]: 174%
- Ki [2]: 43 nM
- Activity [3]: 17%
- EC50 [4]: 650 nM
- EC50 [5]: 1180 nM
- EC50 [6]: 266 nM
- Activity [7]: 62%
- EC50 [8]: 3830 nM
- Activity [9]: 94%

Structure (SMILES): Oc1nc2c(c3nc(-c4ccc(F)cc4)cn13)CN(Cc1ccccc1)CC2
- Activity [7]: 186%
- Activity [9]: 155%
- minimum effective dose on locomotor activity (Rattus norvegicus): 1 mg/kg

Structure (SMILES): COc1ccc(-c2cn3c(O)nc4c(c3n2)CN(C(=O)c2ccccc2)CC4)cc1
- NA [10]: inactive

Structure (SMILES): O=c1[nH]c2c(c3nc(-c4ccc(F)cc4F)cn13)CN(Cc1ccccc1)CC2
- Ki [2]: 2 nM
- EC50 [4]: 323 nM
- EC50 [5]: 210 nM
- EC50 [6]: 92 nM
- EC50 [8]: 500 nM
